Laboratory results from ChEMBL document CHEMBL1770075, “Thermal solvent-free synthesis of novel pyrazolyl chalcones and pyrazolines as potential antimicrobial agents” (2011).
Converted amounts (≈) assume the structure as drawn.

Tests used:
Type in all cases: functional
[1] = system: Staphylococcus aureus; experiment: Antibacterial activity against methicillin-resistant Staphylococcus aureus after 24 hrs by disk diffusion method
[2] = system: Staphylococcus aureus; experiment: Antibacterial activity against methicillin-resistant Staphylococcus aureus after 24 hrs by broth dilution method
[3] = system: Aspergillus fumigatus; experiment: Antifungal activity against Aspergillus fumigatus after 48 hrs
Method in brief: (§1)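 Broth with two-fold serial dilutions of compound was inoculated with 1.6 × 10⁴–6 × 10⁴ c.f.u/ml and incubated at 35 °C. MIC is the lowest concentration that arrests growth. For MFC, 0.1 ml was spread on agar, colonies were counted after 48 h at 35 °C, and the endpoint was the lowest concentration killing 99.9%.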

[4] = system: Streptococcus pyogenes; experiment: Antibacterial activity against clinical isolate of Streptococcus pyogenes after 24 hrs by broth dilution method
[5] = system: Trichophyton mentagrophytes; experiment: Antifungal activity against Trichophyton mentagrophytes after 48 hrs by agar diffusion method
[6] = system: Pseudomonas aeruginosa; experiment: Antibacterial activity against Pseudomonas aeruginosa ATCC 27853 after 24 hrs by disk diffusion method
[7] = system: Talaromyces marneffei; experiment: Antifungal activity against Penicillium marneffei after 48 hrs; method in brief: as §1
[8] = system: Aspergillus fumigatus; experiment: Antifungal activity against Aspergillus fumigatus after 48 hrs by agar diffusion method
[9] = system: Klebsiella pneumoniae; experiment: Bactericidal activity against clinical isolate of Klebsiella pneumoniae after 18 to 24 hrs by colony counting method
[10] = system: Talaromyces marneffei; experiment: Antifungal activity against Penicillium marneffei after 48 hrs by agar diffusion method
[11] = system: Escherichia coli; experiment: Antibacterial activity against Escherichia coli ATCC 25922 after 24 hrs by disk diffusion method
[12] = system: Pseudomonas aeruginosa; experiment: Antibacterial activity against Pseudomonas aeruginosa ATCC 27853 after 24 hrs by broth dilution method; conditions: ATCC 27853, 24 h
[13] = system: Escherichia coli; experiment: Bactericidal activity against Escherichia coli ATCC 25922 after 18 to 24 hrs by colony counting method
Method in brief: (§2)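 Colonies were counted after 18–24 h at 35 °C. MBC is the lowest concentration that kills 99.9% of the inoculum.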

[14] = system: Streptococcus pyogenes; experiment: Bactericidal activity against clinical isolate of Streptococcus pyogenes after 18 to 24 hrs by colony counting method
[15] = system: Pseudomonas aeruginosa; experiment: Bactericidal activity against Pseudomonas aeruginosa ATCC 27853 after 18 to 24 hrs by colony counting method; method in brief: as §2
[16] = system: Trichophyton mentagrophytes; experiment: Antifungal activity against Trichophyton mentagrophytes after 48 hrs; method in brief: as §1
[17] = system: Candida albicans; experiment: Antifungal activity against Candida albicans after 48 hrs by agar diffusion method
[18] = system: Candida albicans; experiment: Antifungal activity against Candida albicans after 48 hrs; method in brief: as §1
[19] = system: Streptococcus pyogenes; experiment: Antibacterial activity against clinical isolate of Streptococcus pyogenes after 24 hrs by disk diffusion method
[20] = system: Escherichia coli; experiment: Antibacterial activity against Escherichia coli ATCC 25922 after 24 hrs by broth dilution method; conditions: ATCC 25922, 24 h
[21] = system: Klebsiella pneumoniae; experiment: Antibacterial activity against clinical isolate of Klebsiella pneumoniae after 24 hrs by disk diffusion method
[22] = system: Staphylococcus aureus; experiment: Bactericidal activity against methicillin-resistant Staphylococcus aureus after 18 to 24 hrs by colony counting method; method in brief: as §2
[23] = system: Klebsiella pneumoniae; experiment: Antibacterial activity against clinical isolate of Klebsiella pneumoniae after 24 hrs by broth dilution method
[24] = system: Trichophyton mentagrophytes; experiment: Antifungal activity against Trichophyton mentagrophytes after 48 hrs by Halo zone test
[25] = system: Talaromyces marneffei; experiment: Antifungal activity against Penicillium marneffei after 48 hrs by Halo zone test
[26] = system: Candida albicans; experiment: Antifungal activity against Candida albicans after 48 hrs by Halo zone test
[27] = system: Aspergillus fumigatus; experiment: Antifungal activity against Aspergillus fumigatus after 48 hrs by Halo zone test

Structure (SMILES) | diameter of the inhibition zone (DIZ) [1] [mm] | MIC [2] [µg/mL] | MFC [3] [µg/mL] | MIC [3] [µg/mL] | MIC [4] [µg/mL] | diameter of the inhibition zone (DIZ) [5] [mm] | diameter of the inhibition zone (DIZ) [6] [mm] | MFC [7] [µg/mL] | MIC [7] [µg/mL] | diameter of the inhibition zone (DIZ) [8] [mm] | MBC [9] [µg/mL] | diameter of the inhibition zone (DIZ) [10] [mm] | diameter of the inhibition zone (DIZ) [11] [mm] | MIC [12] [µg/mL] | MBC [13] [µg/mL] | MBC [14] [µg/mL] | MFC [16] [µg/mL] | MIC [16] [µg/mL] | MFC [18] [µg/mL] | MIC [18] [µg/mL] | also measured
Cc1nn(-c2ccccc2)c(Cl)c1C1CC(C2C(=O)N(C)C(=O)N(C)C2=O)=NN1 (stereo not given) | 16.5 | 50 (≈ 121 µM) | 100 (≈ 241 µM) | 25 (≈ 60.3 µM) | 25 (≈ 60.3 µM) | 16.9 | 21.8 | > 100 | 50 (≈ 121 µM) | 17.4 | 100 (≈ 241 µM) | 14.2 | 19.6 | 50 (≈ 121 µM) | 100 (≈ 241 µM) | 50 (≈ 121 µM) | 100 (≈ 241 µM) | 25 (≈ 60.3 µM) | 100 (≈ 241 µM) | 25 (≈ 60.3 µM) | MBC [15]: 100 µg/mL (≈ 241 µM); diameter of the inhibition zone (DIZ) [17]: 20.8 mm; diameter of the inhibition zone (DIZ) [19]: 17.1 mm; MIC [20]: 25 µg/mL (≈ 60.3 µM); diameter of the inhibition zone (DIZ) [21]: 15.7 mm; MBC [22]: 100 µg/mL (≈ 241 µM); MIC [23]: 50 µg/mL (≈ 121 µM)
Cc1nn(-c2ccccc2)c(Cl)c1C1CC(C2C(=O)NC(=O)NC2=O)=NN1 (stereo not given) | 15.3 | 100 (≈ 259 µM) | 100 (≈ 259 µM) | 50 (≈ 129 µM) | 50 (≈ 129 µM) | 16 | 20.1 | 100 (≈ 259 µM) | 50 (≈ 129 µM) | 16.8 | > 100 | 13.1 | 19.2 | 50 (≈ 129 µM) | > 100 | 100 (≈ 259 µM) | 100 (≈ 259 µM) | 50 (≈ 129 µM) | 100 (≈ 259 µM) | 50 (≈ 129 µM) | MBC [15]: 100 µg/mL (≈ 259 µM); diameter of the inhibition zone (DIZ) [17]: 20.4 mm; diameter of the inhibition zone (DIZ) [19]: 16.8 mm; MIC [20]: 50 µg/mL (≈ 129 µM); diameter of the inhibition zone (DIZ) [21]: 14.7 mm; MBC [22]: > 100 µg/mL; MIC [23]: 50 µg/mL (≈ 129 µM)
Cc1nn(-c2ccccc2)c(Cl)c1/C=C/C(=O)C1C(=O)NC(=O)NC1=O | 20.2 | 12.5 (≈ 33.5 µM) | 25 (≈ 67.1 µM) | 12.5 (≈ 33.5 µM) | 12.5 (≈ 33.5 µM) | 17.1 | 27.2 | 25 (≈ 67.1 µM) | 12.5 (≈ 33.5 µM) | 21.3 | 25 (≈ 67.1 µM) | 14.1 | 24.8 | 12.5 (≈ 33.5 µM) | 50 (≈ 134 µM) | 25 (≈ 67.1 µM) | 25 (≈ 67.1 µM) | 12.5 (≈ 33.5 µM) | 25 (≈ 67.1 µM) | 12.5 (≈ 33.5 µM) | MBC [15]: 25 µg/mL (≈ 67.1 µM); diameter of the inhibition zone (DIZ) [17]: 25.5 mm; diameter of the inhibition zone (DIZ) [19]: 22.2 mm; MIC [20]: 12.5 µg/mL (≈ 33.5 µM); diameter of the inhibition zone (DIZ) [21]: 17.1 mm; MBC [22]: 50 µg/mL (≈ 134 µM); MIC [23]: 12.5 µg/mL (≈ 33.5 µM)
OC(Cn1cncn1)(Cn1cncn1)c1ccc(F)cc1F [FLUCONAZOLE] | – | – | 12.5 (≈ 40.8 µM) | 6.5 (≈ 21.2 µM) | – | – | – | 12.5 (≈ 40.8 µM) | 6.5 (≈ 21.2 µM) | – | – | – | – | – | – | – | 12.5 (≈ 40.8 µM) | 6.25 (≈ 20.4 µM) | 12.5 (≈ 40.8 µM) | 6.25 (≈ 20.4 µM) | diameter of the inhibition zone (DIZ) [24]: 19 mm; diameter of the inhibition zone (DIZ) [25]: 18 mm; diameter of the inhibition zone (DIZ) [26]: 20 mm; diameter of the inhibition zone (DIZ) [27]: 20 mm
COC1=CC(=O)C[C@@H](C)[C@]12Oc1c(Cl)c(OC)cc(OC)c1C2=O [GRISEOFULVIN] | – | – | 25 (≈ 70.9 µM) | 12.5 (≈ 35.4 µM) | – | – | – | 25 (≈ 70.9 µM) | 12.5 (≈ 35.4 µM) | – | – | – | – | – | – | – | 25 (≈ 70.9 µM) | 6.25 (≈ 17.7 µM) | 12.5 (≈ 35.4 µM) | 6.25 (≈ 17.7 µM) | diameter of the inhibition zone (DIZ) [24]: 24 mm; diameter of the inhibition zone (DIZ) [25]: 20 mm; diameter of the inhibition zone (DIZ) [26]: 30 mm; diameter of the inhibition zone (DIZ) [27]: 27 mm
